ChEMBL document CHEMBL4808167, “Design, Synthesis, and Evaluation of Small Molecule Gαq/11 Protein Inhibitors for the Treatment of Uveal Melanoma” (J Med Chem, 2021)
Activity calls are given as the source filed them. No cut-off for these calls is given here.

Tests used:
GNAQ/GNA11 = biological target: T1, GNAQ/GNA11 (Homo sapiens, UniProt P50148+P29992); assay: Inhibition of Galphaq/11 (unknown origin) expressed in CHO cells coexpressing M1 receptor assessed as reduction in carbachol-induced IP1 accumulation preincubated for 1 hr followed by carbachol stimulation and measured after 1 hr by HTRF assay; format: cell-based
T1 sequence (P50148 whole entry): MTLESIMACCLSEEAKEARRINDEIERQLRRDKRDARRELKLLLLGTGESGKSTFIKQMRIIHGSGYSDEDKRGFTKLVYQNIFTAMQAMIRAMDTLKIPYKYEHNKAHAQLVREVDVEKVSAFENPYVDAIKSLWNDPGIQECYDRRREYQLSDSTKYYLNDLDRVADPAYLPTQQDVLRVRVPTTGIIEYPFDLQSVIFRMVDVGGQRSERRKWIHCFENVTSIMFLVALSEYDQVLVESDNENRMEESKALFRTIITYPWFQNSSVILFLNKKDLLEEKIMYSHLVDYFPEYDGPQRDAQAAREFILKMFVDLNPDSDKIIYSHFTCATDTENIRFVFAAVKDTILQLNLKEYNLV
T1 sequence (P29992 whole entry): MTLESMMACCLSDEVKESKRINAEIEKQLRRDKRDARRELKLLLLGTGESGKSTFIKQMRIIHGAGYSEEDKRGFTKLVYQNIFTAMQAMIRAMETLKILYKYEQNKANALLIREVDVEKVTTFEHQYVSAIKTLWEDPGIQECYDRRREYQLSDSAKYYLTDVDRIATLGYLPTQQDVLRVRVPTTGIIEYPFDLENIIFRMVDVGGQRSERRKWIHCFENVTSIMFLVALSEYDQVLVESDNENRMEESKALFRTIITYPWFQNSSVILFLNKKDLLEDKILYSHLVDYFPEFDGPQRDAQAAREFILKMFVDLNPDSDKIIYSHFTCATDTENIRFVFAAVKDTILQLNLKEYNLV

[1] = Cmax in ICR mouse at 10 mg/kg, iv measured upto 24 hrs by LC-MS/MS analysis; format: ADME, organism-based; parameters: route intravenous, dose 10 mg/kg, time <=24; conditions: in vivo
In short: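 Single dose in male ICR mice, 10 mg/kg iv or 30 mg/kg po, dissolved in 5% DMSO/95% saline. Blood drawn by catheter at 0, 5, 15, 30 min and 1, 2, 4, 6, 8, 24 h. Plasma spun 6800g 6 min at 2−8 °C, stored −80 °C, quantified by LC−MS/MS. Noncompartmental parameters, mean ± SD, n = 6.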

[2] = Induction of apoptosis in human MP41 cells assessed as viable cells at 30 uM after 48 hrs by Annexin-V-FITC/propidium iodide staining based flow cytometry (reference value: 93.6%); format: functional; conditions: read-out: Activity
CHO = assay: Induction of morphological changes in chinese hamster CHO cells overexpressing M1 receptor upto 20 uM by light microscopic analysis; format: cell-based, Cricetulus griseus
In short: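 CHO-M₁ cells were treated with compound at 10 or 20 μM for 2 h, and changes in cell morphology were examined by microscopy.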

[3] = Oral bioavailability in ICR mouse at 30 mg/kg measured upto 24 hrs by LC-MS/MS analysis; format: ADME, organism-based; conditions: in vivo
In short: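 Single-dose PK in male ICR mice (n = 6): 10 mg/kg iv or 30 mg/kg po, vehicle 5% DMSO/95% saline. Blood (30 μL) by catheter at 0, 5, 15, 30 min and 1, 2, 4, 6, 8, 24 h; plasma by centrifugation, stored −80 °C, measured by LC–MS/MS. Parameters from noncompartmental analysis, mean SD.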

921 = assay: Antiproliferative activity against GNAQ knock down human 92.1 cells assessed as inhibition of cell growth at 10 to 15 uM after 72 hrs by CKK8 assay; format: functional; conditions: dose 10-15 µM
MP41 [4] = assay: Inhibition of cell invasion in human MP41 cells at 5 to 15 uM incubated for 48 hrs by transwell assay; format: functional, cell-based; conditions: dose 5-15 µM
In short: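 92.1 or MP41 cells (1 × 10⁴/well) seeded in serum-free medium in the upper transwell chamber, with 20% FBS medium below. Left overnight, then treated 48 h. Non-migrated cells swabbed off; cells on the lower side stained with crystal violet 30 min and counted by light microscopy (×40 for migration, ×100 for invasion). Mean ± SD, n = 3.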

[5] = Induction of apoptosis in human MP41 cells assessed as necrotic cells at 15 uM after 48 hrs by Annexin-V-FITC/propidium iodide staining based flow cytometry (reference value: 0.11%); format: functional
[6] = Induction of apoptosis in human 921 cells assessed as necrotic cells at 15 uM after 48 hrs by Annexin-V-FITC/propidium iodide staining based flow cytometry (reference value: 0.26%); format: functional
[7] = biological target: T2, GNAQ/GNA11 (Homo sapiens) (UniProt P50148+P29992); assay: Inhibition of Galphaq/11 in human MP41 cells xenografted mouse tumor tissue assessed as induction of YAP phosphorylation at 10 to 30 mg/kg, ip administered for 21 consecutive days by Western blot analysis; format: organism-based; conditions: dose 10-30 mg/kg, time 21.0 day
In short: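 MP41 xenograft tumours from mice given 10 or 30 mg/kg/day ip for 21 consecutive days were analysed by Western blot. Probed for p-YAP, YAP, p-ERK and ERK, with GAPDH as loading control. Representative of triplicate experiments.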

[8] = Induction of apoptosis in human MP41 cells assessed as necrotic cells at 30 uM after 48 hrs by Annexin-V-FITC/propidium iodide staining based flow cytometry (reference value: 0.11%); format: functional
[9] = Induction of apoptosis in human MP41 cells assessed as late apoptotic cells at 30 uM after 48 hrs by Annexin-V-FITC/propidium iodide staining based flow cytometry (reference value: 3.28%); format: functional
[10] = biological target: T2, GNAQ/GNA11 (Homo sapiens); assay: Inhibition of Galphaq/11 in human MP41 cells assessed as reduction in ERK phosphorylation at 15 to 30 uM after 48 hrs by Western blot analysis; format: cell-based; conditions: dose 15-30 µM
In short: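 92.1 and MP41 cells plated overnight, then exposed to compound 48 h. Lysed in ice-cold buffer and protein quantified by BCA. Resolved on 8−12% SDS−PAGE and transferred to PVDF. Probed for p-YAP Ser127, total YAP, p-ERK1/2 Thr202/Tyr204 and total ERK1/2, with GAPDH as loading control. ECL detection, triplicate.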

MP41 [11] = assay: Inhibition of cell migration in human MP41 cells at 30 uM incubated for 48 hrs by Transwell migration assay; format: functional, cell-based
In short: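 Transwell migration: 92.1 and MP41 cells (RPMI-1640, 10% FBS) seeded 1 × 10⁴/well in upper chamber in serum-free medium, 20% FBS medium below; overnight at 37 °C, then compound for 48 h. Non-migrated cells swabbed off; lower cells crystal violet-stained 30 min, counted by light microscopy. Mean SD of three independent experiments.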

[12] = Induction of apoptosis in human 921 cells assessed as late apoptotic cells at 15 uM after 48 hrs by Annexin-V-FITC/propidium iodide staining based flow cytometry (reference value: 2.52%); format: functional

- IC50 (GNAQ/GNA11): 22.6 µM
- Cmax [1]: 2610 ng/mL
- bioavailability [3]: 92.6%
- inhibition [7]: Active
- inhibition [10]: Active
Structure (SMILES): CC[C@@H](C)[C@H](N)C(=O)N1CCn2cc(-c3ccccc3)nc2[C@@H]1CC1CCCCC1
- viability at 30 µM [2]: 75.7%
- Activity (CHO): Non-Toxic
- Activity 921: inactive
- inhibition (MP41 [4]): Active
- Activity [5]: 0.09%
- Activity [6]: 0.36%
- Activity [8]: 0.27%
- Activity [9]: 6.16%
- inhibition (MP41 [11]): Active
- Activity [12]: 6.99%
